{
  "source": "ChEMBL document CHEMBL4359879",
  "about": "“Synthesis and evaluation of 2-carboxy indole derivatives as potent and selective anti-leukemic agents” (Eur J Med Chem, 2019)",
  "key": {"HL-60 [1]": {"test_system": "HL-60", "assay": "Effect on human HL60 cells assessed as fold change in GPSM2 gene expression at 1.085 uM incubated for 6 hrs by microarray-based method", "assay_type": "functional", "outline": "(§1)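 HL60 cells were treated in triplicate with 1.085 µM or vehicle for 6 h. Total RNA was extracted with on-column DNase treatment and profiled on expression arrays.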"}, "HL-60 [2]": {"test_system": "HL-60", "assay": "Effect on human HL60 cells assessed as fold change in MOB2 gene expression at 1.085 uM incubated for 6 hrs by microarray-based method", "assay_type": "functional", "outline": "as §1"}, "HL-60 [3]": {"test_system": "HL-60", "assay": "Effect on human HL60 cells assessed as fold change in ARL17A gene expression at 1.085 uM incubated for 6 hrs by microarray-based method", "assay_type": "functional", "outline": "as §1"}, "HeLa": {"test_system": "HeLa", "assay": "Induction of cell cycle arrest in human HeLa cells assessed as formation of condensed chromosomes at 500 nM incubated for 18 hrs by DAPI staining based fluorescence microscopic method", "assay_type": "functional", "outline": "(§2)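 HeLa cells (100,000/mL) cultured overnight on glass-bottom dishes, then exposed to 500 nM or 1 μM, or DMSO, for 18 h. Permeabilized (0.5% Triton X-100) and fixed (3.7% formaldehyde). Stained overnight at 4 °C with anti-β-tubulin, then Alexa Fluor 647 secondary for 1 h at room temperature, and DAPI 1 μg/mL for 10 min. Examined by fluorescence microscopy.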"}, "CCRF-CEM [4]": {"test_system": "CCRF-CEM", "assay": "Induction of apoptosis in human CEM cells at 300 nM incubated for 18 hrs by Annexin V-FITC/propidium iodide staining-based flow cytometric analysis", "assay_type": "functional, cell-based", "outline": "(§3)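 CEM, HL60 or RS4;11 cells (5×10^5) treated with 300 nM or vehicle for 18 h. Stained with FITC-Annexin V in binding buffer for 15 min at 37 °C, then PI (5 μg/mL) for 3 min. Analyzed by flow cytometry.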"}, "Tubulin (Homo sapiens) [5]": {"target": "T1, Tubulin (Homo sapiens) (UniProt P68371+Q9H4B7+P0DPH7+P68366+Q13509+Q71U36+P04350+Q3ZCM7+P07437+P68363+Q9BQE3+Q6PEY2+Q13885+Q9BVA1+Q9BUF5)", "assay": "Induction of microtubule network depolymerization in human HeLa cells at 1 uM incubated for 18 hrs by DAPI staining based fluorescence microscopic method", "assay_type": "cell-based", "outline": "as §2"}, "HL-60 [6]": {"test_system": "HL-60", "assay": "Effect on human HL60 cells assessed as fold change in C14orf180 gene expression at 1.085 uM incubated for 6 hrs by microarray-based method", "assay_type": "functional", "outline": "as §1"}, "HL-60 [7]": {"test_system": "HL-60", "assay": "Effect on human HL60 cells assessed as fold change in KPNA1 gene expression at 1.085 uM incubated for 6 hrs by microarray-based method", "assay_type": "functional", "outline": "as §1"}, "HL-60 [8]": {"test_system": "HL-60", "assay": "Effect on human HL60 cells assessed as fold change in CRADD gene expression at 1.085 uM incubated for 6 hrs by microarray-based method", "assay_type": "functional", "outline": "as §1"}, "RS4-11 [9]": {"test_system": "RS4-11", "assay": "Effect on human RS4:11 cells assessed as increase in p53 protein expression at 300 nM incubated for 15 to 360 mins by Western blot analysis", "assay_type": "functional, cell-based", "outline": "(§4)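 Leukemia cells (RS4;11, CEM, HL60) treated with 300 nM for 0, 15, 30, 60 and 360 min. Western blotting for β-tubulin and p53, with lamin B1 as loading control and chemiluminescent detection.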"}, "HL-60 [10]": {"test_system": "HL-60", "assay": "Effect on human HL60 cells assessed as fold change in TAF15 gene expression at 1.085 uM incubated for 6 hrs by microarray-based method", "assay_type": "functional", "outline": "as §1"}, "HL-60 [11]": {"test_system": "HL-60", "assay": "Effect on human HL60 cells assessed as fold change in MEIOC gene expression at 1.085 uM incubated for 6 hrs by microarray-based method", "assay_type": "functional", "outline": "as §1"}, "HL-60 [12]": {"test_system": "HL-60", "assay": "Effect on human HL60 cells assessed as fold change in NCBP2-AS2 gene expression at 1.085 uM incubated for 6 hrs by microarray-based method", "assay_type": "functional", "outline": "as §1"}, "HL-60 [13]": {"test_system": "HL-60", "assay": "Induction of cell cycle arrest in human HL60 cells assessed as increase in accumulation of cells at sub G1 phase at EC50 by PI staining based flow cytometric analysis", "assay_type": "functional", "conditions": "TDE = time-dependent effect"}, "RS4-11 [14]": {"test_system": "RS4-11", "assay": "Induction of cell cycle arrest in human RS4:11 cells assessed as increase in accumulation at G2/M phase at 300 nM incubated for 18 hrs by BrdU/propidium iodide staining based flow cytometric analysis", "assay_type": "functional", "outline": "(§5)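 RS4;11 cells treated with 300 nM or DMSO vehicle for 18 h, then pulsed with 10 μM BrdU for 1 h. Harvested cells immunostained for BrdU/PI (cell cycle), γH2AX (DNA damage) and PARP (apoptosis). Multicolor flow cytometry gated G1, sub-G2-like, G2/M and sub-G0/G1 populations.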"}, "HL-60 [15]": {"test_system": "HL-60", "assay": "Effect on human HL60 cells assessed as fold change in LSMEM1 gene expression at 1.085 uM incubated for 6 hrs by microarray-based method", "assay_type": "functional", "outline": "as §1"}, "RS4-11 [16]": {"test_system": "RS4-11", "assay": "Induction of DNA damage in human RS4:11 cells assessed as accumulation of cells at G2 phase at 300 nM incubated for 18 hrs in presence of H2AX antibody by immunofluorescent staining based flow cytometric analysis relative to control", "assay_type": "functional", "outline": "as §5"}, "HL-60 [17]": {"test_system": "HL-60", "assay": "Effect on human HL60 cells assessed as fold change in TIAL1 gene expression at 1.085 uM incubated for 6 hrs by microarray-based method", "assay_type": "functional", "outline": "as §1"}, "RS4-11 [18]": {"test_system": "RS4-11", "assay": "Induction of DNA damage in human RS4:11 cells assessed as accumulation of cells at sub G2 phase at 300 nM incubated for 18 hrs in presence of H2AX antibody by immunofluorescent staining based flow cytometric analysis relative to control", "assay_type": "functional", "outline": "as §5"}, "Tubulin (Homo sapiens) [19]": {"target": "T1, Tubulin (Homo sapiens)", "assay": "Inhibition of tubulin polymerization in human CEM cells at 300 nM by Western blot analysis", "assay_type": "cell-based", "conditions": "TDE = time-dependent effect", "outline": "as §4"}, "HL-60 [20]": {"test_system": "HL-60", "assay": "Effect on human HL60 cells assessed as fold change in GDF10 gene expression at 1.085 uM incubated for 6 hrs by microarray-based method", "assay_type": "functional", "outline": "as §1"}, "HL-60 [21]": {"test_system": "HL-60", "assay": "Effect on human HL60 cells assessed as fold change in HOXB-AS3 gene expression at 1.085 uM incubated for 6 hrs by microarray-based method", "assay_type": "functional", "outline": "as §1"}, "HL-60 [22]": {"test_system": "HL-60", "assay": "Effect on human HL60 cells assessed as fold change in TBCC gene expression at 1.085 uM incubated for 6 hrs by microarray-based method", "assay_type": "functional", "outline": "as §1"}, "CCRF-CEM [23]": {"test_system": "CCRF-CEM", "assay": "Antiproliferative activity against human CEM cells incubated for 48 hrs by MTT assay", "assay_type": "functional, cell-based", "outline": "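Cells grown in RPMI-1640 with 10% FBS, penicillin/streptomycin, 37 °C, 5% CO2. After 48 h of exposure to a dilution series, MTT was added (0.5 mg/ml final) for 4 h. Formazan was dissolved overnight in acidic SDS (10% SDS, 0.01 mol/L HCl) and absorbance read at 570 and 620 nm. Survival was expressed relative to controls, and EC50 was fitted from dose-response curves.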"}, "HL-60 [24]": {"test_system": "HL-60", "assay": "Effect on human HL60 cells assessed as fold change in MIR4658 gene expression at 1.085 uM incubated for 6 hrs by microarray-based method", "assay_type": "functional", "outline": "as §1"}, "HL-60 [25]": {"test_system": "HL-60", "assay": "Effect on human HL60 cells assessed as fold change in flaw-mawbo gene expression at 1.085 uM incubated for 6 hrs by microarray-based method", "assay_type": "functional"}, "CCRF-CEM [26]": {"test_system": "CCRF-CEM", "assay": "Effect on human CEM cells assessed as increase in p53 protein expression at 300 nM incubated for 15 to 360 mins by Western blot analysis", "assay_type": "functional, cell-based", "outline": "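RS4;11, CEM and HL60 cells were exposed to 300 nM for 0, 15, 30, 60 and 360 min. Lysates were immunoblotted for β-tubulin and p53, with lamin B1 as loading control. Detection was by chemiluminescence.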"}, "HL-60 [27]": {"test_system": "HL-60", "assay": "Induction of apoptosis in human HL60 cells at 300 nM incubated for 18 hrs by Annexin V-FITC/propidium iodide staining-based flow cytometric analysis", "assay_type": "functional, cell-based", "outline": "as §3"}},
  "note": "Active and inactive are the calls of the source. No cut-off for these calls is given here.",
  "data": [
    {"smiles": "COC(=O)c1[nH]c2cc(OC)ccc2c1-c1ccc(C(F)(F)F)cc1", "values": [
      {"measurement": "fold change (FC)", "setting": "HL-60 [1]", "result": 1.62},
      {"measurement": "fold change (FC)", "setting": "HL-60 [2]", "result": -1.79},
      {"measurement": "fold change (FC)", "setting": "HL-60 [3]", "result": -1.5},
      {"measurement": "Activity", "setting": "HeLa", "result": "Active"},
      {"measurement": "Activity", "setting": "CCRF-CEM [4]", "result": "Active"},
      {"measurement": "Activity", "setting": "Tubulin (Homo sapiens) [5]", "result": "Active"},
      {"measurement": "fold change (FC)", "setting": "HL-60 [6]", "result": 1.56},
      {"measurement": "fold change (FC)", "setting": "HL-60 [7]", "result": 1.89},
      {"measurement": "fold change (FC)", "setting": "HL-60 [8]", "result": 1.61},
      {"measurement": "Activity", "setting": "RS4-11 [9]", "result": "Active"},
      {"measurement": "fold change (FC)", "setting": "HL-60 [10]", "result": 1.75},
      {"measurement": "fold change (FC)", "setting": "HL-60 [11]", "result": -1.63},
      {"measurement": "fold change (FC)", "setting": "HL-60 [12]", "result": -1.58},
      {"measurement": "Activity", "setting": "HL-60 [13]", "result": "Tde"},
      {"measurement": "Activity", "setting": "RS4-11 [14]", "result": "Active"},
      {"measurement": "fold change (FC)", "setting": "HL-60 [15]", "result": -1.69},
      {"measurement": "Activity", "setting": "RS4-11 [16]", "result": 6.9, "unit": "%"},
      {"measurement": "fold change (FC)", "setting": "HL-60 [17]", "result": 1.63},
      {"measurement": "Activity", "setting": "RS4-11 [18]", "result": 2.3, "unit": "%"},
      {"measurement": "inhibition", "setting": "Tubulin (Homo sapiens) [19]", "result": "Tde"},
      {"measurement": "fold change (FC)", "setting": "HL-60 [20]", "result": -1.56},
      {"measurement": "fold change (FC)", "setting": "HL-60 [21]", "result": -1.54},
      {"measurement": "fold change (FC)", "setting": "HL-60 [22]", "result": -1.54},
      {"measurement": "EC50", "setting": "CCRF-CEM [23]", "result": 200, "unit": "nM"},
      {"measurement": "fold change (FC)", "setting": "HL-60 [24]", "result": -1.72},
      {"measurement": "fold change (FC)", "setting": "HL-60 [25]", "result": -1.62},
      {"measurement": "Activity", "setting": "CCRF-CEM [26]", "result": "Active"},
      {"measurement": "Activity", "setting": "HL-60 [27]", "result": "Active"}
    ]}
  ]
}
